Data on ten molecules can be found in ChEMBL document CHEMBL1126834, “Chemistry, binding affinities, and behavioral properties of a new class of "antineophobic" mitochondrial DBI receptor complex (mDRC) ligands” (J Med Chem, 1993).

In test [1] the target is Adrenergic receptor alpha. The test is described as follows: Inhibitory activity by measuring its ability to displace [3H]clonidine from alpha-adrenergic receptor in rat brain. Type of test: tissue-based.
In test [2] the target is Serotonin 2 (5-HT2) receptor (Rattus norvegicus). Description: Inhibitory activity by measuring its ability to displace [3H]ketanserin from serotonin receptor in rat brain.
Test [3] in a line: Inhibitory activity by measuring its ability to displace [3H]spiperone from dopamine or serotonin 5-HT-1 receptors in rat brain. Format: tissue-based.
Test [4] deals with GABA-A receptor; anion channel. Description: Inhibitory activity at GABA A receptor, measured by the ability to displace [3H]flumazenil from GABA A receptor in rat brain. Type of test: tissue-based.
The target of another test is Glutamate NMDA receptor. The test is described as follows: Inhibitory activity by measuring its ability to displace [3H]-MK-801 from glutamate(NMDA) receptor in rat brain. Format: tissue-based.
The next test deals with Opioid receptor (Rattus norvegicus, UniProt P33533+P34975+P33535). The test is described as follows: Inhibition of [3H]naxolone binding to opiate receptors in rat brain. Format: tissue-based.
Test [5] deals with Sigma receptor (Rattus norvegicus). The test is described as follows: Tested for inhibitory activity by measuring its ability to displace [3H]3-PPP from sigma receptor in rat brain.
Test [6] in a line: Tested for inhibitory activity by measuring its ability to displace [3H]AMPA from glutamate (non-NMDA) receptor in rat brain. Type of test: tissue-based.
Test [7] can be described thus: Inhibitory activity by measuring its ability to displace [3H]glycine from glycine receptor in rat brain. Type of test: tissue-based.
The target of a further test is Adrenergic receptor beta (Rattus norvegicus, UniProt P18090+P10608+P26255). The test is described as follows: Inhibitory activity by measuring its ability to displace [125I]pindolol from beta-adrenergic receptor in rat brain. Type of test: tissue-based.
The nature of test [8]: Inhibitory activity at GABA B receptor, measured by the ability to displace [3H]baclofen from GABA B receptor in rat brain. Format: tissue-based.
The target of test [9] is GABA-A receptor; anion channel. The test is described as follows: Inhibitory activity at GABA A receptor, measured by the ability to displace [3H]zolpidem from GABA A receptor in rat brain. Type of test: tissue-based.
The target in test [10] is Adrenergic receptor alpha. Description: Inhibitory activity by measuring its ability to displace [3H]WB-4101 from alpha-adrenergic receptor in rat brain. Format: tissue-based.
Test [11] deals with GABA-A receptor; anion channel. The test is described as follows: Inhibitory activity at GABA A receptor, measured by the ability to displace [3H]GABA from GABA A receptor in rat brain. Format: tissue-based.
In test [12] the target is T1, Gastrin/cholecystokinin type B receptor (Rattus norvegicus, UniProt P30553).
T1 sequence (P30553 whole entry): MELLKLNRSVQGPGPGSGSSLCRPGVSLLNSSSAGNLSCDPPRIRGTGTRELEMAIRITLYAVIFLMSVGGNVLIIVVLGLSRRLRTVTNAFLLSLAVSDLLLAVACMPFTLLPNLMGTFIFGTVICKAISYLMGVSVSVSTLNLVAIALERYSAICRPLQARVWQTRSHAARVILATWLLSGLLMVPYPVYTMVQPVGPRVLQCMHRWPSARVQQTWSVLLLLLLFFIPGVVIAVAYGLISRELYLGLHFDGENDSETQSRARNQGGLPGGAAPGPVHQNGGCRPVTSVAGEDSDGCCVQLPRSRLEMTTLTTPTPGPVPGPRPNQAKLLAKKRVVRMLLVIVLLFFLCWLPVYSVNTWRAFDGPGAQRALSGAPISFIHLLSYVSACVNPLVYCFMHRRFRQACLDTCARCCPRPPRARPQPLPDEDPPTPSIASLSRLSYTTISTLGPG
The test is described as follows: Inhibitory activity by measuring its ability to displace [3H]L-365260 from cholecystokinin receptor in rat brain. Type of test: tissue-based.

For the next test, the target named is Cannabinoid receptor 1 (Rattus norvegicus, UniProt P20272). Description: Inhibitory activity, measured by displacement [3H]CP-55940 from cannabinoid receptor (CB1) in rat brain. Format: tissue-based.
For test [13], the target named is GABA-A receptor; anion channel. Description: Inhibitory activity at GABA A receptor, measured by the ability to displace [35S]TBPS from GABA A receptor in rat brain. Format: tissue-based.
Another test deals with Translocator protein (Rattus norvegicus, UniProt P16257). Description: Binding affinity against mitochondrial DBI complex (peripheral benzodiazepine receptor) using primary cultures of glial cells. Put shortly:
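Glia from cerebella of 8-day-old Sprague–Dawley rat pups, trypsin-dissociated and grown 14 days (~95% astroglia). Cells lysed in 50 mM Hepes pH 7.4, 4 μg protein per tube. Incubated with [3H]4'-chlorodiazepam and competitor for 90 min at 4 °C, then filtered. Nonspecific binding defined with 10 μM 4'-chlorodiazepam. Triplicate competition curves; IC50 by nonlinear regression, converted to Ki (Bylund–Yamamura).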

pIC50, pKi: −log10 of the molar value. Some results are limits rather than exact numbers.

Chain of Translocator protein (P16257 whole entry, looked up): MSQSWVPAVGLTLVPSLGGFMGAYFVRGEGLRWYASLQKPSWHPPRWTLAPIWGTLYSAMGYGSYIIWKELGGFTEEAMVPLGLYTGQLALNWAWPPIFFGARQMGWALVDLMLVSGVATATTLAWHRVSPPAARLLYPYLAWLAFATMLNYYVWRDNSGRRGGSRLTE
Chain of Cannabinoid receptor 1 (P20272 whole entry): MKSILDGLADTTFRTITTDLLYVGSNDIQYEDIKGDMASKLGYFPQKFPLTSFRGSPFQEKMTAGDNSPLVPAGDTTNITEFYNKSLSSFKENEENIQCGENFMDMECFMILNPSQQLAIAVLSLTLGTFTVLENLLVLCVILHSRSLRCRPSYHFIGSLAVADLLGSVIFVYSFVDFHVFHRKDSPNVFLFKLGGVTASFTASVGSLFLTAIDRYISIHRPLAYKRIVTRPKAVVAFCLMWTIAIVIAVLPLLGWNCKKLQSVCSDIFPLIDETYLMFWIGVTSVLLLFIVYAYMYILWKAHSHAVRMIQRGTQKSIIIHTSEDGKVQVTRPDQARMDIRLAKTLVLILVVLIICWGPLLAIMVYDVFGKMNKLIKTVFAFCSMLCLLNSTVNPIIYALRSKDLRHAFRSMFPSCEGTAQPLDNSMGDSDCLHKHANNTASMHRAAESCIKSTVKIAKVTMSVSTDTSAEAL

Turning to `c1ccc(-c2[nH]c3ccccc3c2CC2=NCCN2)cc1`, the IC50 (in test [1]; in test [2]; on Opioid receptor; in [5]; on Adrenergic receptor beta; in test [10]) was more than 1 µM in each case. Moreover, the pIC50 (in test [3]; in [4]; on Glutamate NMDA receptor; in test [6]; in test [7]; in test [8]) was less than 6.00 in each case. Moreover, the pIC50 (in test [9]; in test [11]; in test [12]; at Cannabinoid receptor 1; in [13]) was less than 6.00 throughout.
For the molecule `CCCN(CCC)C(=O)Cc1c(-c2ccc(I)cc2)[nH]c2ccccc12`, the IC50 (in [1]; in test [2]; on Opioid receptor; in test [5]; at Adrenergic receptor beta; in [10]) was more than 1 µM each time. The pIC50 (in test [3]; in test [4]; at Glutamate NMDA receptor; in [6]; in test [7]; in test [8]) was less than 6.00 each time. The pIC50 (in test [9]; in test [11]; in [12]; on Cannabinoid receptor 1; in [13]) was less than 6.00 in each case. Besides, the pKi (usually the negative decadic logarithm of the Ki, by convention in mol/L) on Translocator protein is 6.67.
In the case of `CCCN(CCC)C(=O)CCc1c(-c2ccc(Cl)cc2)[nH]c2ccc(Cl)cc12`, the IC50 (in test [1]; in [2]; on Opioid receptor; in test [5]; on Adrenergic receptor beta; in [10]) was more than 1 µM throughout. For the same molecule, the pIC50 (in [3]; in test [4]; on Glutamate NMDA receptor; in test [6]; in test [7]; in [8]) was less than 6.00 each time. Further, the pIC50 (in test [9]; in test [11]; in test [12]; at Cannabinoid receptor 1; in test [13]) was less than 6.00 throughout. In addition, the pKi at Translocator protein is 7.15.
With `CCCCCCCCCCNC(=O)Cc1c(-c2ccccc2)[nH]c2ccccc12`, the IC50 (in test [1]; in test [2]; on Opioid receptor; in test [5]; on Adrenergic receptor beta; in [10]) was more than 1 µM throughout. Further, the pIC50 (in [3]; in test [4]; at Glutamate NMDA receptor; in test [6]; in test [7]; in test [8]) was less than 6.00 throughout. For the same molecule, the pIC50 (in [9]; in test [11]; in [12]; at Cannabinoid receptor 1; in test [13]) was less than 6.00 in each case. The molecule also showed a pKi on Translocator protein of less than 6.00.
In the case of `O=C1Cc2c(-c3ccccc3)[nH]c3cccc(c23)N1`, the IC50 (in test [1]; in test [2]; on Opioid receptor; in test [5]; on Adrenergic receptor beta; in test [10]) was more than 1 µM each time. In addition, the pIC50 (in [3]; in test [4]; on Glutamate NMDA receptor; in test [6]; in test [7]; in test [8]) was less than 6.00 in each case. Besides, the pIC50 (in test [9]; in test [11]; in [12]; at Cannabinoid receptor 1; in [13]) was less than 6.00 in each case.
Regarding `CCCN(CCC)C(=O)Cc1c(-c2cccs2)[nH]c2ccccc12`, the IC50 (in [1]; on Adrenergic receptor beta; in [10]) was more than 1 µM each time. The pIC50 (in test [3]; in test [4]; at Glutamate NMDA receptor; in [6]; in test [7]; in [8]) was less than 6.00 each time. Further, the pIC50 (in [9]; in test [11]; in test [12]; on Cannabinoid receptor 1; in test [13]) was less than 6.00 throughout. The molecule further showed a pKi at Translocator protein of 6.52.
`CN(C)C(=O)Cc1c(-c2ccccc2)[nH]c2ccccc12`: the IC50 (in [1]; at Adrenergic receptor beta; in [10]) was more than 1 µM throughout. Also, the pIC50 (in [3]; in test [4]; on Glutamate NMDA receptor; in test [6]; in [7]; in [8]) was less than 6.00 in each case. In addition, the pIC50 (in [9]; in test [11]; in test [12]; at Cannabinoid receptor 1; in test [13]) was less than 6.00 in each case. For the same molecule, at Translocator protein, the pKi is 6.77.
Consider `CCN(CC)C(=O)Cc1c(-c2ccccc2)[nH]c2ccccc12`, for which the IC50 (in [1]; at Adrenergic receptor beta; in test [10]) was more than 1 µM throughout. For the same molecule, the pIC50 (in test [3]; in test [4]; at Glutamate NMDA receptor; in test [6]; in test [7]; in [8]) was less than 6.00 in each case. Besides, the pIC50 (in [9]; in test [11]; in [12]; at Cannabinoid receptor 1; in [13]) was less than 6.00 throughout. The pKi at Translocator protein was 6.81.
`CCCN(CCC)C(=O)Cc1c(-c2cccs2)[nH]c2ccc(Cl)cc12`: the IC50 (in test [1]; at Adrenergic receptor beta; in test [10]) was more than 1 µM in each case. In addition, the pIC50 (in test [3]; in test [4]; on Glutamate NMDA receptor; in test [6]; in test [7]; in test [8]) was less than 6.00 throughout. Moreover, the pIC50 (in test [9]; in test [11]; in test [12]; at Cannabinoid receptor 1; in test [13]) was less than 6.00 throughout. Besides, the pKi on Translocator protein is 7.11.
`CCCN(CCC)C(=O)Cc1c(-c2ccc(Cl)cc2)[nH]c2ccccc12`: the IC50 (in [1]; at Adrenergic receptor beta; in test [10]) was more than 1 µM in each case. Further, the pIC50 (in [3]; in test [4]; on Glutamate NMDA receptor; in [6]; in [7]; in [8]) was less than 6.00 in each case. Also, the pIC50 (in [9]; in test [11]; in test [12]; at Cannabinoid receptor 1; in [13]) was less than 6.00 throughout. The molecule also gave a pKi at Translocator protein of 7.18.
